Active and inactive are the calls of the source. The calls are words filed in the database; no cut-off is given here.
Experiments:
SW-620 [1] = test: Cell cycle arrest in human SW620 cells assessed as accumulation at S phase at 1 uM after 24 hrs by propidium iodide staining based flow cytometeric analysis (reference value: 48.4 +/- 1.4%); format: functional
HeLa [2] = test: Antiproliferative activity against human HeLa cells at 0.1 to 10 uM after 72 hrs by MTT assay; format: functional, cell-based
Summary of the method: (§1)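 Monolayer cells in DMEM with 10% FBS, 2 mM L-glutamine, penicillin and streptomycin at 37 °C, 5% CO2. Seeded at 3000-6000 cells/well by doubling time on day 0. Five 10-fold dilutions (0.01–100 µM) were added and incubated 72 h. MTT read-out, converted to percentage growth. IC50 by linear regression between bracketing concentrations. Quadruplicate points, three independent experiments, ANOVA/Tukey p<0.05.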

Nucleic Acid [3] = test: Binding affinity to calf thymus DNA assessed as fluorescence quenching at compound to DNA ratio of 0.28 by fluorimetric titrations; format: nucleic-acid assay; details: Bos taurus
Summary of the method: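 Fluorimetric titration: portions of ct-DNA (sonicated, filtered, concentration as phosphate) added to compound in cacodylate buffer pH 7.0, I = 0.05 mol dm^-3. Emission 350–600 nm, sample absorbance <0.05 at excitation, mostly DNA excess (r < 0.1). Ks and n = [bound compound]/[DNA phosphate] by non-linear least-squares Scatchard fitting.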

MCF7 = test: Antiproliferative activity against human MCF7 cells at 0.1 to 10 uM after 72 hrs by MTT assay; format: functional, cell-based; summary of the method: as §1
WI-38 = test: Antiproliferative activity against human WI38 cells at 0.1 to 10 uM after 72 hrs by MTT assay; format: cell-based; details: wi-38, 72 h; summary of the method: as §1
Nucleic Acid [4] = test: Binding affinity to calf thymus DNA assessed as increase in CD band at 275 nm wavelength by circular dichroism spectroscopy; format: nucleic-acid assay; details: Bos taurus
Summary of the method: (§2)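 CD spectra of ct-DNA (1.0 × 10^-5 mol dm^-3, as phosphate) titrated with compound at 25 °C. Sodium cacodylate buffer pH 7.0, I = 0.05 mol dm^-3, 1 cm quartz cuvette. DNA band (~274–275 nm) and induced bands above 300 nm followed versus r = [compound]/[ct-DNA].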

MIA PaCa-2 [5] = test: Antiproliferative activity against human MIAPaCa2 cells at 0.1 to 10 uM after 72 hrs by MTT assay; format: functional, cell-based; summary of the method: as §1
Nucleic Acid [6] = test: Binding affinity to calf thymus DNA assessed as appearance of weak, negative induced CD band at 337 nm wavelength by circular dichroism spectroscopy; format: nucleic-acid assay; details: Bos taurus; summary of the method: as §2
MIA PaCa-2 [7] = test: Cell cycle arrest in human MIAPaCa2 cells assessed as accumulation at subG1 phase at 1 uM after 48 hrs by propidium iodide staining based flow cytometeric analysis (reference value: 46.8 +/- 0.7%); format: functional
SW-620 [8] = test: Induction of apoptosis in human SW620 cells assessed as morphological change at 5 to 10 uM after 24 to 48 hrs by microscopic analysis; format: functional, cell-based
Summary of the method: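 Cells were seeded at 3 × 10^4 per well and exposed 24 h later to 1, 5 or 10 µM for 24 and 48 h. Apoptotic morphology (cell shrinkage, chromatin condensation) was scored by inverted light microscopy at 200× magnification.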

SK-BR-3 = test: Cytostatic activity against human SKBR3 cells at 1 to 10 uM after 72 hrs by MTT assay; format: functional, cell-based
Summary of the method: (§3)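 Monolayers in DMEM with 10% FBS, 2 mM L-glutamine, penicillin and streptomycin (37 °C, 5% CO2) were seeded at 3000–6000 cells/well on day 0. Five 10-fold dilutions (0.01–100 µM) were added, followed by 72-h incubation and MTT read-out. Absorbances were converted to percentage growth by the NIH formulae. Each point was run in quadruplicate in three experiments; ANOVA with Tukey test.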

HeLa [9] = test: Antiproliferative activity against human HeLa cells after 72 hrs by MTT assay; format: functional, cell-based; details: Homo sapiens, HeLa, 72 h; summary of the method: as §1
SW-620 [10] = test: Cell cycle arrest in human SW620 cells assessed as accumulation at G1 phase at 10 uM after 24 hrs by propidium iodide staining based flow cytometeric analysis (reference value: 29.3 +/- 1.5%); format: functional
SW-620 [11] = test: Cell cycle arrest in human SW620 cells assessed as accumulation at G2/M phase at 5 uM after 24 hrs by propidium iodide staining based flow cytometeric analysis (reference value: 22.3 +/- 2.9%); format: functional
SW-620 [12] = test: Cell cycle arrest in human SW620 cells assessed as accumulation at G2/M phase at 1 uM after 24 hrs by propidium iodide staining based flow cytometeric analysis (reference value: 22.3 +/- 2.9%); format: functional
MIA PaCa-2 [13] = test: Cell cycle arrest in human MIAPaCa2 cells assessed as accumulation at G2/M phase at 10 uM after 48 hrs by propidium iodide staining based flow cytometeric analysis (reference value: 14.3 +/- 1.8%); format: functional
MIA PaCa-2 [14] = test: Cell cycle arrest in human MIAPaCa2 cells assessed as accumulation at subG1 phase at 10 uM after 48 hrs by propidium iodide staining based flow cytometeric analysis (reference value: 46.8 +/- 0.7%); format: functional
SW-620 [15] = test: Cytostatic activity against human SW620 cells at 1 to 10 uM after 72 hrs by MTT assay; format: functional, cell-based; summary of the method: as §3
MIA PaCa-2 [16] = test: Cell cycle arrest in human MIAPaCa2 cells assessed as accumulation at subG1 phase at 5 uM after 24 hrs by propidium iodide staining based flow cytometeric analysis (reference value: 48.7 +/- 0.7%); format: functional
SW-620 [17] = test: Cell cycle arrest in human SW620 cells assessed as accumulation at subG1 phase at 10 uM after 24 hrs by propidium iodide staining based flow cytometeric analysis (reference value: 18 +/- 1%); format: functional
Summary of the method: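 Cells seeded at 3 × 10^4 per well and treated 24 h later with 1, 5 or 10 µM for 24 and 48 h. Adherent and floating cells were pooled, washed in PBS and fixed in 70% ethanol. They were then stained with propidium iodide 10 µg/mL plus RNase A 0.2 µg/mL. Flow cytometry counted 10000 events; each point was run in triplicate; significance was taken at p < 0.05.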

MIA PaCa-2 [18] = test: Cell cycle arrest in human MIAPaCa2 cells assessed as accumulation at S phase at 1 uM after 48 hrs by propidium iodide staining based flow cytometeric analysis (reference value: 20.5 +/- 0.2%); format: functional
SW-620 [19] = test: Antiproliferative activity against human SW620 cells after 72 hrs by MTT assay; format: functional, cell-based; details: Homo sapiens, SW-620, 72 h; summary of the method: as §1
SW-620 [20] = test: Cell cycle arrest in human SW620 cells assessed as accumulation at S phase at 5 uM after 48 hrs by propidium iodide staining based flow cytometeric analysis (reference value: 31.9 +/- 1%); format: functional
Nucleic Acid [21] = test: Binding affinity to calf thymus DNA assessed as hypochromic changes at 364 nm wavelength by UV-Vis spectrophotometric titrations; format: nucleic-acid assay; details: Bos taurus
Summary of the method: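 UV/Vis titration: aliquots of ct-DNA (concentration as phosphate) added to compound solution in sodium cacodylate buffer pH 7.0, I = 0.05 mol dm^-3, 1 cm quartz cuvettes. Hypochromism followed at band maxima. Compound absorbance linear up to 2.0 × 10^-5 mol dm^-3. Binding data fitted by the Scatchard equation.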

MIA PaCa-2 [22] = test: Cell cycle arrest in human MIAPaCa2 cells assessed as accumulation at G2/M phase at 5 uM after 24 hrs by propidium iodide staining based flow cytometeric analysis (reference value: 19.5 +/- 3.9%); format: functional

log Ks (Nucleic Acid [3]): 5.9 | Activity (Nucleic Acid [4]): Active | Activity (Nucleic Acid [6]): Active | IC50 (HeLa [9]): 0.41 µM | IC50 (SW-620 [19]): 0.64 µM | Activity (Nucleic Acid [21]): 35%
Compound: Cl.c1cnc2nc3ccc4ccc(C5=NCCN5)cc4n3c2c1
Activity (SW-620 [1]): 27.2% | Activity (HeLa [2]): Active | Activity (MCF7): Active | Activity (WI-38): Toxic | Activity (MIA PaCa-2 [5]): Active | Activity (MIA PaCa-2 [7]): 33.8% | Activity (SW-620 [8]): Active | Activity (SK-BR-3): Active | Activity (SW-620 [10]): 33.7% | Activity (SW-620 [11]): 2.1% | Activity (SW-620 [12]): 18.5% | Activity (MIA PaCa-2 [13]): 16.9% | Activity (MIA PaCa-2 [14]): 39.3% | Activity (SW-620 [15]): Active | Activity (MIA PaCa-2 [16]): 53.4% | Activity (SW-620 [17]): 20.1% | Activity (MIA PaCa-2 [18]): 34.6% | Activity (SW-620 [20]): 7.5% | Activity (MIA PaCa-2 [22]): 18.3%

From ChEMBL document CHEMBL1806443, “Novel imidazo[4,5-b]pyridine and triaza-benzo[c]fluorene derivatives: synthesis, antiproliferative activity and DNA binding studies” (Eur J Med Chem, 2011)
